Experimental findings from ChEMBL document CHEMBL1125920, “Synthesis and biological activity of 5-alkyl-1,7,8-trisubstituted-6-fluoroquinoline-3-carboxylic acids” (1991) are described below.

Assay [1] in a line: MIC ratio measured as the mean MICs of gram-positive bacteria. The class given is functional. The method in brief: (§1)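 Geometric mean of the MICs (µg/mL) over the Gram-negative or the Gram-positive strains of the 10-organism microtitration panel, calculated separately for each class.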
Assay [2] relates to Streptococcus pyogenes. Nature of the assay: Antibacterial activity was determined against gram positive organism, Streptococcus pyogenes (C203). The class given is functional. In a few lines:
(§2)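 MIC by standard microtitration against a panel of 10 representative Gram-negative and Gram-positive organisms; values reported in µg/mL.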

Assay [3] deals with Staphylococcus aureus. Nature of the assay: Antibacterial activity was determined against gram positive organism, Staphylococcus aureus (UC76). The class given is functional. The method in brief:
as §2

The target in assay [4] is DNA gyrase (Escherichia coli) (UniProt P0AES6+P0AES4).
Assay [5] concerns Staphylococcus aureus. Nature of the assay: Antibacterial activity was determined against gram positive organism, Staphylococcus aureus (H228). The class given is functional. In a few lines: as §2
For assay [6], the system named is Pseudomonas aeruginosa. Nature of the assay: Antibacterial activity was determined against gram negative organism, Pseudomonas aeruginosa (UI-18). The class given is functional. The method in brief:
as §2

Assay [7] concerns Escherichia coli. Nature of the assay: Antibacterial activity was determined against gram negative organism, E. coli(vogel). The class given is functional. The method in brief:
as §2

Assay [8] concerns Klebsiella pneumoniae. The assay can be described thus: Antibacterial activity was determined against gram negative organism, K. pneumoniae (MGH-2). The class given is functional. The method in brief:
as §2

For assay [9], the system named is Bacteria. Nature of the assay: Antibacterial activity was determined against gram negative organism, Providencia rettgeri. (M1771). The class given is functional. The method in brief:
as §2

Assay [10] deals with Enterococcus faecalis. The assay can be described thus: Antibacterial activity was determined against gram positive organism, Streptococcus faecalis (MGH-2). The class given is functional. The method in brief:
as §2

For assay [11], the system named is Enterobacter cloacae. Nature of the assay: Antibacterial activity against gram negative organism, […] (MA2646). The class given is functional.
A short description of assay [12]: MIC ratio measured as the mean MICs of gram-negative bacteria. The class given is functional. In a few lines:
as §1

Assay [13] relates to Streptococcus pneumoniae. Nature of the assay: Antibacterial activity was determined against gram positive organism, Streptococcus pneumoniae (SV-1). The class given is functional. In a few lines:
as §2

Each structure is given as a SMILES string. Values after ≈ are worked out from the molar mass of the structure shown.

As for `CC1CN(c2cc3c(cc2F)c(=O)c(C(=O)O)cn3-c2ccc(F)cc2F)CCN1` (stereo not given) [TEMAFLOXACIN], the Ratio in [1] worked out at 0.087; in [12], 0.15. In addition, the MIC was found to be 0.1 µg/mL (≈ 0.24 µM) in [2]; 0.025 µg/mL (≈ 0.0599 µM) in assay [3]; 0.1 µg/mL (≈ 0.24 µM) in [5]; 1.6 µg/mL (≈ 3.83 µM) in [6]; 0.05 µg/mL (≈ 0.12 µM) in assay [7]; 0.1 µg/mL (≈ 0.24 µM) in [8]. Further, the MIC came out at 0.2 µg/mL (≈ 0.479 µM) in assay [9], 0.2 µg/mL (≈ 0.479 µM) in assay [10], 0.05 µg/mL (≈ 0.12 µM) in assay [11] and 0.1 µg/mL (≈ 0.24 µM) in assay [13]. Also, in [4], the DNA cleavage was determined as 0.75 µg/mL.
Regarding `Cc1c(F)c(N2CCC(C)(CN)C2)c(F)c2c1c(=O)c(C(=O)O)cn2C1CC1` (stereo not given), the Ratio in assay [1] is 0.0053; in assay [12] it was 0.13. Besides, the minimum inhibitory concentration (MIC) in assay [2] amounted to 0.003 µg/mL (≈ 0.00766 µM); in assay [3], 0.003 µg/mL (≈ 0.00766 µM); in assay [5], 0.006 µg/mL (≈ 0.0153 µM); in assay [6] it was 0.8 µg/mL (≈ 2.04 µM); in assay [7], 0.05 µg/mL (≈ 0.128 µM); in assay [8] it was 0.1 µg/mL (≈ 0.255 µM). Also, the minimal inhibitory concentration (MIC) in assay [9] turned out to be 0.2 µg/mL (≈ 0.511 µM); in [10], 0.025 µg/mL (≈ 0.0639 µM); in assay [11], 0.05 µg/mL (≈ 0.128 µM); in assay [13], 0.003 µg/mL (≈ 0.00766 µM). This compound also returned a DNA cleavage in assay [4] of 3.75 µg/mL.
On to `CCn1cc(C(=O)O)c(=O)c2c(C)c(F)c(N3CC(C)NC(C)C3)cc21` (stereo not given), for which the Ratio was found to be 1.2 in assay [1] and 0.79 in assay [12]. Further, the MIC in [2] came to 3.1 µg/mL (≈ 8.58 µM); in assay [3] it was 0.2 µg/mL (≈ 0.553 µM); in [5], 1.6 µg/mL (≈ 4.43 µM); in [6], 3.1 µg/mL (≈ 8.58 µM); in assay [7], 0.2 µg/mL (≈ 0.553 µM); in assay [8], 0.8 µg/mL (≈ 2.21 µM). Also, the MIC is 1.6 µg/mL (≈ 4.43 µM) in assay [9], 1.6 µg/mL (≈ 4.43 µM) in [10], 0.4 µg/mL (≈ 1.11 µM) in assay [11] and 1.6 µg/mL (≈ 4.43 µM) in [13]. In assay [4], this compound yielded a DNA cleavage of 8.8 µg/mL.
Consider `CCn1cc(C(=O)O)c(=O)c2cc(F)c(N3CCNCC3)c(F)c21`, for which the values for the Ratio in assay [1] and in assay [12] were 0.27 and 0.17, respectively. In addition, the minimal inhibitory concentration (MIC) came out at 3.1 µg/mL (≈ 9.19 µM) in [2]; 0.4 µg/mL (≈ 1.19 µM) in assay [3]; 1.6 µg/mL (≈ 4.74 µM) in assay [5]; 0.8 µg/mL (≈ 2.37 µM) in assay [6]; 0.1 µg/mL (≈ 0.296 µM) in [7]; 0.1 µg/mL (≈ 0.296 µM) in [8]. For the same compound, the minimal inhibitory concentration (MIC) stood at 0.2 µg/mL (≈ 0.593 µM) in assay [9], 1.6 µg/mL (≈ 4.74 µM) in [10], 0.1 µg/mL (≈ 0.296 µM) in [11] and 3.1 µg/mL (≈ 9.19 µM) in assay [13]. Also, the DNA cleavage in assay [4] worked out at 2.5 µg/mL.
Turning to `CCc1c(F)c(N2CCNC(C)C2)cc2c1c(=O)c(C(=O)O)cn2C1CC1` (stereo not given), the Ratio in assay [1] was found to be 10.9; in assay [12] it was 1.83. For the same compound, the MIC in assay [2] came out at 25 µg/mL (≈ 66.9 µM); in [3] it was 3.1 µg/mL (≈ 8.3 µM); in [5], 6.3 µg/mL (≈ 16.9 µM); in assay [6] it was 6.3 µg/mL (≈ 16.9 µM); in [7], 0.4 µg/mL (≈ 1.07 µM); in assay [8] it was 1.6 µg/mL (≈ 4.28 µM). The MIC in [9] is 6.3 µg/mL (≈ 16.9 µM); in [10] it was over 25 µg/mL; in assay [11], 0.8 µg/mL (≈ 2.14 µM); in assay [13], 12.5 µg/mL (≈ 33.5 µM).
For `CC1CN(c2c(F)cc3c(=O)c(C(=O)O)cn(C4CC4)c3c2F)CCN1` (stereo not given), the Ratio amounted to 0.26 in assay [1] and 0.066 in assay [12]. Moreover, the MIC in [2] came out at 0.4 µg/mL (≈ 1.1 µM); in assay [3] it was 0.1 µg/mL (≈ 0.275 µM); in assay [5], 0.2 µg/mL (≈ 0.55 µM); in assay [6] it was 0.4 µg/mL (≈ 1.1 µM); in assay [9], 0.1 µg/mL (≈ 0.275 µM); in assay [10], 0.4 µg/mL (≈ 1.1 µM). For the same compound, the results for the minimal inhibitory concentration (MIC) in assay [11] and in assay [13] were 0.05 µg/mL (≈ 0.138 µM) and 0.4 µg/mL (≈ 1.1 µM), respectively. In assay [4], this compound showed a DNA cleavage of 1 µg/mL.
For `CCn1cc(C(=O)O)c(=O)c2cc(F)c(N3CC(C)NC(C)C3)cc21` (stereo not given), the results for the Ratio in assay [1] and in [12] were 1.21 and 0.6, respectively. The MIC worked out at 1.6 µg/mL (≈ 4.61 µM) in [2]; 0.4 µg/mL (≈ 1.15 µM) in assay [3]; 1.6 µg/mL (≈ 4.61 µM) in [5]; 6.3 µg/mL (≈ 18.1 µM) in assay [6]; 0.2 µg/mL (≈ 0.576 µM) in assay [7]; 0.4 µg/mL (≈ 1.15 µM) in [8]. The MIC in [9] worked out at 0.8 µg/mL (≈ 2.3 µM); in [10], 1.6 µg/mL (≈ 4.61 µM); in assay [11], 0.2 µg/mL (≈ 0.576 µM); in [13] it was 1.6 µg/mL (≈ 4.61 µM).
As for `CC1(CN)CCN(c2cc3c(cc2F)c(=O)c(C(=O)O)cn3C2CC2)C1` (stereo not given), the Ratio in [1] is 0.044; in assay [12], 0.53. For the same compound, the minimum inhibitory concentration (MIC) came to 0.05 µg/mL (≈ 0.139 µM) in [2]; 0.8 µg/mL (≈ 2.23 µM) in assay [6]; 0.2 µg/mL (≈ 0.556 µM) in [7]; 0.4 µg/mL (≈ 1.11 µM) in [8]; 0.8 µg/mL (≈ 2.23 µM) in assay [9]; 0.1 µg/mL (≈ 0.278 µM) in assay [10]. Further, the figures for the MIC in [11] and in assay [13] were 0.8 µg/mL (≈ 2.23 µM) and 0.025 µg/mL (≈ 0.0696 µM), respectively. For the same compound, the DNA cleavage in assay [4] came to 3 µg/mL.
For `O=C(O)c1cn(-c2ccc(F)cc2F)c2cc(N3CCNCC3)c(F)cc2c1=O`, the values for the Ratio in [1] and in assay [12] were 0.17 and 0.11, respectively. In addition, the MIC in assay [2] stood at 0.2 µg/mL (≈ 0.496 µM); in assay [3], 0.05 µg/mL (≈ 0.124 µM); in assay [5], 0.4 µg/mL (≈ 0.992 µM); in [6] it was 0.8 µg/mL (≈ 1.98 µM); in assay [7], 0.05 µg/mL (≈ 0.124 µM); in assay [8], 0.1 µg/mL (≈ 0.248 µM). For the same compound, the MIC in assay [9] came to 0.1 µg/mL (≈ 0.248 µM); in assay [10] it was 0.4 µg/mL (≈ 0.992 µM); in [11], 0.05 µg/mL (≈ 0.124 µM); in [13], 0.1 µg/mL (≈ 0.248 µM).
